Assay results: ChEMBL document CHEMBL3864121, “Development of ebsulfur analogues as potent antibacterials against methicillin-resistant Staphylococcus aureus” (Bioorg Med Chem, 2016)
Values after ≈ are worked out from the molar mass of the structure shown. Active and inactive are the calls of the source. The calls are words filed in the database; no cut-off is given here.

Columns and labels:
Enterococcus faecalis [1] = test: Antibacterial activity against Enterococcus faecalis ATCC 49533 measured after overnight incubation by broth double-dilution method; type: functional
Procedure, shortened: (§1)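 MIC by broth double-dilution in Mueller-Hinton medium. Re-testing at the time-kill inoculum used 1×10^6 CFU/mL.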

Staphylococcus aureus [2] = test: Antibacterial activity against methicillin-resistant Staphylococcus aureus G12 measured after overnight incubation by broth double-dilution method; type: functional
Procedure, shortened: (§2)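 MIC by broth double-dilution in liquid Mueller-Hinton medium. Values are reported in µg/mL.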

Staphylococcus aureus [3] = test: Antibacterial activity against methicillin-resistant Staphylococcus aureus BRS3 measured after overnight incubation by broth double-dilution method; type: functional; procedure, shortened: as §2
Staphylococcus aureus [4] = test: Antibacterial activity against methicillin-resistant Staphylococcus aureus C19 measured after overnight incubation by broth double-dilution method; type: functional; procedure, shortened: as §2
Staphylococcus aureus [5] = test: Antibacterial activity against methicillin-resistant Staphylococcus aureus S17 measured after overnight incubation by broth double-dilution method; type: functional; procedure, shortened: as §2
Staphylococcus aureus [6] = test: Antibacterial activity against methicillin-resistant Staphylococcus aureus S14 measured after overnight incubation by broth double-dilution method; type: functional; procedure, shortened: as §2
Staphylococcus aureus [7] = test: Antibacterial activity against methicillin-sensitive Staphylococcus aureus ATCC 25923 measured after overnight incubation by broth double-dilution method; type: functional; procedure, shortened: as §2
Staphylococcus aureus [8] = test: Antibacterial activity against methicillin-resistant Staphylococcus aureus USA600 measured after overnight incubation by broth double-dilution method; type: functional; procedure, shortened: as §2
[9] = Cytotoxicity against mouse RBCs assessed as hemolysis up to […] measured after 1 hr; type: toxicity, Erythrocyte; settings: mouse red blood cells, read-out: Activity
Mus musculus = species on record: Mus musculus; test: Cytotoxicity against mouse RBCs assessed as hemolysis at 0.24 to 31.2 ug/ml measured after 1 hr; type: toxicity; settings: erythrocyte
Procedure, shortened: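 Murine red blood cells were exposed to compounds at various concentrations, with amikacin as a control. Percent hemolysis was scored against untreated cells (0%) and 1% Triton X (100%).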

Staphylococcus aureus [10] = test: Antibacterial activity against methicillin-resistant Staphylococcus aureus S22 using 1 10^6CFU/ml measured after overnight incubation by broth double-dilution method; type: functional
Staphylococcus aureus [11] = test: Antibacterial activity against methicillin-resistant Staphylococcus aureus ATCC 33591 measured after overnight incubation by broth double-dilution method; type: functional; procedure, shortened: as §2
[12] = system: Staphylococcus epidermidis; test: Antibacterial activity against Staphylococcus epidermidis ATCC 12228 measured after overnight incubation by broth double-dilution method; type: functional; procedure, shortened: as §1
Staphylococcus aureus [13] = test: Antibacterial activity against methicillin-resistant Staphylococcus aureus USA100 measured after overnight incubation by broth double-dilution method; type: functional; procedure, shortened: as §2
Staphylococcus aureus [14] = test: Antibacterial activity against methicillin-resistant Staphylococcus aureus C14 measured after overnight incubation by broth double-dilution method; type: functional; procedure, shortened: as §2
Enterococcus faecalis [15] = test: Antibacterial activity against Enterococcus faecalis ATCC 29212 measured after overnight incubation by broth double-dilution method; type: functional; procedure, shortened: as §1
Staphylococcus aureus [16] = test: Antibacterial activity against methicillin-sensitive Staphylococcus aureus ATCC 29213 measured after overnight incubation by broth double-dilution method; type: functional; procedure, shortened: as §2
Staphylococcus aureus [17] = test: Antibacterial activity against methicillin-resistant Staphylococcus aureus C2 measured after overnight incubation by broth double-dilution method; type: functional; procedure, shortened: as §2
[18] = system: Mycolicibacterium smegmatis; test: Antibacterial activity against Mycobacterium smegmatis MC2-155 measured after overnight incubation by broth double-dilution method; type: functional; settings: str. MC2 155; procedure, shortened: as §2
Salmonella enterica = test: Antibacterial activity against Salmonella enterica ATCC 14028 measured after overnight incubation by broth double-dilution method; type: functional; procedure, shortened: as §1
Staphylococcus aureus [19] = test: Antibacterial activity against methicillin-resistant Staphylococcus aureus C1 measured after overnight incubation by broth double-dilution method; type: functional; procedure, shortened: as §2
Staphylococcus aureus [20] = test: Antibacterial activity against methicillin-resistant Staphylococcus aureus 1 measured after overnight incubation by broth double-dilution method; type: functional; procedure, shortened: as §2
Staphylococcus aureus [21] = test: Antibacterial activity against methicillin-resistant Staphylococcus aureus C7 measured after overnight incubation by broth double-dilution method; type: functional; procedure, shortened: as §2
Listeria monocytogenes = test: Antibacterial activity against Listeria monocytogenes ATCC 19115 measured after overnight incubation by broth double-dilution method; type: functional; procedure, shortened: as §1
Klebsiella pneumoniae = test: Antibacterial activity against Klebsiella pneumoniae ATCC 27736 measured after overnight incubation by broth double-dilution method; type: functional; procedure, shortened: as §2
Staphylococcus aureus [22] = test: Antibacterial activity against methicillin-resistant Staphylococcus aureus NRS4 measured after overnight incubation by broth double-dilution method; type: functional; procedure, shortened: as §2
[23] = system: Staphylococcus epidermidis; test: Antibiofilm activity against Staphylococcus epidermidis ATCC 35984 assessed as reduction of biofilm at […] ug/ml measured after 24 hrs by crystal violet staining based method relative to control; type: functional, RP62A; design: scale not given: the % may be the effect or the level left
Staphylococcus aureus [24] = test: Antibacterial activity against methicillin-resistant Staphylococcus aureus USA300 measured after overnight incubation by broth double-dilution method; type: functional; procedure, shortened: as §2
Staphylococcus aureus [25] = test: Antibacterial activity against methicillin-resistant Staphylococcus aureus G1 measured after overnight incubation by broth double-dilution method; type: functional; procedure, shortened: as §2
Staphylococcus aureus [26] = test: Antibacterial activity against methicillin-resistant Staphylococcus aureus G14 measured after overnight incubation by broth double-dilution method; type: functional; procedure, shortened: as §2
Enterobacter cloacae = test: Antibacterial activity against Enterobacter cloacae ATCC 13047 measured after overnight incubation by broth double-dilution method; type: functional; settings: subsp. cloacae ATCC 13047; procedure, shortened: as §2
Staphylococcus aureus [27] = test: Antibacterial activity against methicillin-resistant Staphylococcus aureus USA200 measured after overnight incubation by broth double-dilution method; type: functional; procedure, shortened: as §2
Staphylococcus aureus [28] = test: Antibacterial activity against methicillin-resistant Staphylococcus aureus C16 measured after overnight incubation by broth double-dilution method; type: functional; procedure, shortened: as §2
Pseudomonas aeruginosa = test: Antibacterial activity against Pseudomonas aeruginosa ATCC 27853 measured after overnight incubation by broth double-dilution method; type: functional; procedure, shortened: as §1
Staphylococcus aureus [29] = test: Antibacterial activity against methicillin-resistant Staphylococcus aureus 2 measured after overnight incubation by broth double-dilution method; type: functional; procedure, shortened: as §2
[30] = system: Staphylococcus epidermidis; test: Antibacterial activity against Staphylococcus epidermidis ATCC 35984 measured after overnight incubation by broth double-dilution method; type: functional; settings: RP62A; procedure, shortened: as §1
Enterococcus faecium = test: Antibacterial activity against Enterococcus faecium BM4105-RF measured after overnight incubation by broth double-dilution method; type: functional; procedure, shortened: as §2
Acinetobacter baumannii = test: Antibacterial activity against Acinetobacter baumannii ATCC 19606 measured after overnight incubation by broth double-dilution method; type: functional; procedure, shortened: as §1
[31] = Cytotoxicity against HEK293 cells assessed as cell death up to 10 ug/ml measured after 24 hrs by resazurin dye-based fluorescence analysis relative to untreated control; type: toxicity; settings: human, hek293, 24 h
Staphylococcus aureus [32] = test: Antibacterial activity against methicillin-resistant Staphylococcus aureus S24 measured after overnight incubation by broth double-dilution method; type: functional; procedure, shortened: as §2
Escherichia coli = test: Antibacterial activity against Escherichia coli MC1061 measured after overnight incubation by broth double-dilution method; type: functional; procedure, shortened: as §2
Enterococcus = test: Antibacterial activity against Vancomycin-resistant Enterococcus measured after overnight incubation by broth double-dilution method; type: functional; procedure, shortened: as §2
Staphylococcus aureus [33] = test: Antibacterial activity against methicillin-resistant Staphylococcus aureus NRS77 measured after overnight incubation by broth double-dilution method; type: functional; procedure, shortened: as §2
Staphylococcus aureus [34] = test: Antibacterial activity against methicillin-resistant Staphylococcus aureus G6 measured after overnight incubation by broth double-dilution method; type: functional; procedure, shortened: as §2
Staphylococcus aureus [35] = test: Antibacterial activity against methicillin-resistant Staphylococcus aureus S22 measured after overnight incubation by broth double-dilution method; type: functional; procedure, shortened: as §2
Staphylococcus aureus [36] = test: Antibacterial activity against methicillin-resistant Staphylococcus aureus NRS51 measured after overnight incubation by broth double-dilution method; type: functional; procedure, shortened: as §2

SMILES: CC(C)c1cccc(-n2sc3ccccc3c2=O)c1
- MIC (Enterococcus faecalis [1]): > 125 µg/mL
- MIC (Staphylococcus aureus [2]): 0.5 µg/mL (≈ 1.86 µM)
- MIC (Staphylococcus aureus [3]): 1 µg/mL (≈ 3.71 µM)
- MIC (Staphylococcus aureus [4]): ≤ 0.25 µg/mL
- MIC (Staphylococcus aureus [5]): ≤ 0.25 µg/mL
- MIC (Staphylococcus aureus [6]): ≤ 0.25 µg/mL
- MIC (Staphylococcus aureus [7]): 0.5 µg/mL (≈ 1.86 µM)
- MIC (Staphylococcus aureus [8]): ≤ 0.25 µg/mL
- hemolysis at 1 h [9]: ≤ 20%
- Activity (Mus musculus): Non-Toxic
- Activity (Staphylococcus aureus [10]): Active
- MIC (Staphylococcus aureus [11]): ≤ 0.25 µg/mL
- MIC [12]: > 125 µg/mL
- MIC (Staphylococcus aureus [13]): 0.5 µg/mL (≈ 1.86 µM)
- MIC (Staphylococcus aureus [14]): 0.5 µg/mL (≈ 1.86 µM)
- MIC (Enterococcus faecalis [15]): > 125 µg/mL
- MIC (Staphylococcus aureus [16]): ≤ 0.25 µg/mL
- MIC (Staphylococcus aureus [17]): ≤ 0.25 µg/mL
- MIC [18]: 1 µg/mL (≈ 3.71 µM)
- MIC (Salmonella enterica): > 125 µg/mL
- MIC (Staphylococcus aureus [19]): ≤ 0.25 µg/mL
- MIC (Staphylococcus aureus [20]): ≤ 0.25 µg/mL
- MIC (Staphylococcus aureus [21]): ≤ 0.25 µg/mL
- MIC (Listeria monocytogenes): 1 µg/mL (≈ 3.71 µM)
- MIC (Klebsiella pneumoniae): > 125 µg/mL
- MIC (Staphylococcus aureus [22]): 1 µg/mL (≈ 3.71 µM)
- Activity [23]: 50 - 60%
- MIC (Staphylococcus aureus [24]): ≤ 0.25 µg/mL
- MIC (Staphylococcus aureus [25]): ≤ 0.25 µg/mL
- MIC (Staphylococcus aureus [26]): 0.5 µg/mL (≈ 1.86 µM)
- MIC (Enterobacter cloacae): > 125 µg/mL
- MIC (Staphylococcus aureus [27]): 0.5 µg/mL (≈ 1.86 µM)
- MIC (Staphylococcus aureus [28]): ≤ 0.25 µg/mL
- MIC (Pseudomonas aeruginosa): > 125 µg/mL
- MIC (Staphylococcus aureus [29]): ≤ 0.25 µg/mL
- MIC [30]: 0.25 µg/mL (≈ 0.928 µM)
- MIC (Enterococcus faecium): 3.9 µg/mL (≈ 14.5 µM)
- MIC (Acinetobacter baumannii): 31.3 µg/mL (≈ 116 µM)
- Activity [31]: > 20%
- MIC (Staphylococcus aureus [32]): ≤ 0.25 µg/mL
- MIC (Escherichia coli): 15.6 µg/mL (≈ 57.9 µM)
- MIC (Enterococcus): ≤ 0.25 µg/mL
- MIC (Staphylococcus aureus [33]): 0.5 µg/mL (≈ 1.86 µM)
- MIC (Staphylococcus aureus [34]): 0.5 µg/mL (≈ 1.86 µM)
- MIC (Staphylococcus aureus [35]): 1 µg/mL (≈ 3.71 µM)
- MIC (Staphylococcus aureus [36]): ≤ 0.25 µg/mL
